Experimental data as given in paper PMC10975593 (ACS Omega, 2024).
Like-named read-outs stand apart in the source and are kept apart here.

Legend:
NCI-H460 = experiment: NCI 60-cell line screen; assay type: cell-based, human
CCRF-CEM = experiment: NCI 60-cell line screen; assay type: cell-based, human
A549/ATCC = experiment: NCI 60-cell line screen; assay type: cell-based, human
Escherichia coli = experiment: Disc diffusion antimicrobial test; assay type: cell-based; conditions: Escherichia coli, 24 h, read-out: zone of inhibition (diameter of inhibition)
Method in brief: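 Disc diffusion on nutrient agar, test compound at 100 μg/mL with DMSO as solvent. Plates incubated at 37 °C for 24 h after inoculation, then zone of inhibition measured and compared with standards. Controls were DMSO, amoxicillin, ciprofloxacin and tetracycline.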

MDA-MB-231/ATCC = experiment: NCI 60-cell line screen; assay type: cell-based, human
PI3Kγ enzyme = PI3Kγ enzyme (Homo sapiens, UniProt P48736); experiment: Adapta universal kinase assay, anti-PI3Kγ activity; assay type: biochemical
Method in brief: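 Adapta ADP-detection TR-FRET immunoassay with test compound at 100 μM. The kinase reaction runs 60 min. It is then stopped by a detection solution of EDTA, europium-labelled anti-ADP antibody and Alexa Fluor 647-labelled ADP tracer. ADP formed displaces the tracer and lowers the TR-FRET signal. ADP formation is calculated from the emission ratio.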

HL-60(TB) = experiment: cells; conditions: Homo sapiens
HCT-116 = experiment: NCI 60-cell line screen; assay type: cell-based, human
K-562 = experiment: NCI 60-cell line screen; assay type: cell-based, human
SNB-75 = experiment: NCI 60-cell line screen; assay type: cell-based, human
Method in brief: (§1)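 Test compounds were submitted to the National Cancer Institute and run under NCI's standard 60-cell-line protocols. Read-outs were taken from percent-growth versus log-concentration curves.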

SNB-19 = experiment: NCI 60-cell line screen; assay type: cell-based, human
Method in brief: as §1

NCI/ADR-RES = experiment: NCI 60-cell line screen; assay type: cell-based, human
NCI-H522 = experiment: NCI 60-cell line screen; assay type: cell-based, human
SK-MEL-2 = experiment: NCI 60-cell line screen; assay type: cell-based, human
Method in brief: as §1

SN12C = experiment: NCI 60-cell line screen; assay type: cell-based, human
Method in brief: as §1

MDA-MB-435 = experiment: NCI 60-cell line screen; assay type: cell-based, human
PC-3 = experiment: NCI 60-cell line screen; assay type: cell-based, human
Method in brief: as §1

HOP-62 = experiment: NCI 60-cell line screen; assay type: cell-based, human
SK-MEL-5 = experiment: NCI 60-cell line screen; assay type: cell-based, human
Method in brief: as §1

UO-31 = experiment: NCI 60-cell line screen; assay type: cell-based, human
Method in brief: as §1

UACC-62 = experiment: NCI 60-cell line screen; assay type: cell-based, human
Method in brief: as §1

NCI-H322M = experiment: NCI 60-cell line screen; assay type: cell-based, human
NCI-H23 = experiment: NCI 60-cell line screen; assay type: cell-based, human
SF-539 = experiment: NCI 60-cell line screen; assay type: cell-based, human
Method in brief: as §1

Chain of PI3Kγ enzyme (P48736 whole entry): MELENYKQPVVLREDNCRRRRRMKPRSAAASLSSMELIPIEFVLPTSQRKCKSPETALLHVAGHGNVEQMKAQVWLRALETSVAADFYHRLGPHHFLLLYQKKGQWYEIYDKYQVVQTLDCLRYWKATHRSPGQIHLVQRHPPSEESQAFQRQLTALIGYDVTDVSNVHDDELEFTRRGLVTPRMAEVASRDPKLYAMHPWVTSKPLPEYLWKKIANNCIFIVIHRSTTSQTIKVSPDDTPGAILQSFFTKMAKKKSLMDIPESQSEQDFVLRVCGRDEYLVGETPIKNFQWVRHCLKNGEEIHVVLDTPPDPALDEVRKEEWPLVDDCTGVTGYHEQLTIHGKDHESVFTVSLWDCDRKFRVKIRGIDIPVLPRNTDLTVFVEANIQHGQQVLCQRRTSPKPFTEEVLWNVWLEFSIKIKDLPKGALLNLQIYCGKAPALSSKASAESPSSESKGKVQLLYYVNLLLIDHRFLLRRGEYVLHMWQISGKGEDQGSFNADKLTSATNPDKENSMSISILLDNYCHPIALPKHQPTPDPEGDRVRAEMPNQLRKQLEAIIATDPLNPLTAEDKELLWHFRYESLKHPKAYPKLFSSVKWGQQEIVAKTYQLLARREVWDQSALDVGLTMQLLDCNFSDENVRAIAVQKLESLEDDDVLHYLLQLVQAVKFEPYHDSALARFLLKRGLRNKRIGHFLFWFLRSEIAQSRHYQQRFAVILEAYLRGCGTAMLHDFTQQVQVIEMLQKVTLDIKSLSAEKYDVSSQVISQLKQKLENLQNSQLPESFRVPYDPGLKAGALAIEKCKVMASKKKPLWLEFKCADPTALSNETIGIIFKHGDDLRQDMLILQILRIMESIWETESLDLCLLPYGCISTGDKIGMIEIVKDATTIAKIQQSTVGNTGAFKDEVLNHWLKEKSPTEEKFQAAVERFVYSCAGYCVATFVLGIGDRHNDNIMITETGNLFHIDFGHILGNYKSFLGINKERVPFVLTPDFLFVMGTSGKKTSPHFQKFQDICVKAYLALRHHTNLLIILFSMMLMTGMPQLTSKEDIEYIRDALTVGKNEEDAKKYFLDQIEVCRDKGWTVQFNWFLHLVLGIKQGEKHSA

SMILES: O=C(CN1CCN(CC(=O)Nc2nc3ccccc3s2)CC1)Nc1ccc([N+](=O)[O-])cc1 [OMS14, N-(benzo[d]thiazol-2-yl)-2-(4-(2-((4-nitrophenyl)amino)-2-oxoethyl)piperazin-1-yl)acetamide]
- GI50 (NCI-H460; Homo sapiens, NCI-H460): 1.3 µM
- IC50 (NCI-H460; Homo sapiens, NCI-H460): 1.8 µM
- CC50 (NCI-H460; Homo sapiens, NCI-H460, read-out: LC50): 21.9 µM
- TGI (NCI-H460; NCI-H460, non-small cell lung cancer): 4.1 µM
- GI50 (CCRF-CEM; Homo sapiens): 2.5 µM
- IC50 (CCRF-CEM; Homo sapiens): 4 µM
- CC50 (CCRF-CEM; Homo sapiens, read-out: LC50): > 100 µM
- TGI (CCRF-CEM; leukemia): 17.4 µM
- TGI (A549/ATCC; A549/ATCC, non-small cell lung cancer): 4.6 µM
- GI50 (A549/ATCC; Homo sapiens, A549): 1.9 µM
- IC50 (A549/ATCC; Homo sapiens, A549): 3.2 µM
- CC50 (A549/ATCC; Homo sapiens, A549, read-out: LC50): > 100 µM
- zone of inhibition at 100 µg/mL (Escherichia coli): 0 mm
- GI50 (MDA-MB-231/ATCC; Homo sapiens, MDA-MB-231): 1.9 µM
- IC50 (MDA-MB-231/ATCC; Homo sapiens, MDA-MB-231): 3.9 µM
- CC50 (MDA-MB-231/ATCC; Homo sapiens, MDA-MB-231, read-out: LC50): 18.2 µM
- TGI (MDA-MB-231/ATCC; MDA-MB-231/ATCC, breast cancer): 4.7 µM
- inhibition at 100 µM (PI3Kγ enzyme; read-out: % of inhibition (mean) against PI3Kγ enzyme): 19%
- inhibition at 100 µM (PI3Kγ enzyme; read-out: % of inhibition against PI3Kγ enzyme, point 1): 15%
- inhibition at 100 µM (PI3Kγ enzyme; read-out: % of inhibition against PI3Kγ enzyme, point 2): 24%
- GI50 (HL-60(TB); HL-60): 2.5 µM
- IC50 (HL-60(TB); HL-60): 4.4 µM
- CC50 (HL-60(TB); HL-60, read-out: LC50): 81.3 µM
- TGI (HCT-116; HCT-116, colon cancer): 10.5 µM
- GI50 (HCT-116; Homo sapiens, HCT-116): 0.7 µM
- IC50 (HCT-116; Homo sapiens, HCT-116): 0.8 µM
- CC50 (HCT-116; Homo sapiens, HCT-116, read-out: LC50): 52.5 µM
- GI50 (K-562; Homo sapiens, K562): 2.6 µM
- IC50 (K-562; Homo sapiens, K562): 3 µM
- CC50 (K-562; Homo sapiens, K562, read-out: LC50): > 100 µM
- TGI (K-562; K-562, leukemia): 100 µM
- GI50 (SNB-75; Homo sapiens, SNB-75): 2 µM
- IC50 (SNB-75; Homo sapiens, SNB-75): 6.6 µM
- CC50 (SNB-75; Homo sapiens, SNB-75, read-out: LC50): 24 µM
- TGI (SNB-75; SNB-75, CNS cancer): 6.0 µM
- GI50 (SNB-19; Homo sapiens, SNB-19): 2.8 µM
- IC50 (SNB-19; Homo sapiens, SNB-19): 4.9 µM
- CC50 (SNB-19; Homo sapiens, SNB-19, read-out: LC50): > 100 µM
- TGI (SNB-19; SNB-19, CNS cancer): 12.3 µM
- GI50 (NCI/ADR-RES; Homo sapiens): 1.3 µM
- IC50 (NCI/ADR-RES; Homo sapiens): 2.4 µM
- CC50 (NCI/ADR-RES; Homo sapiens, read-out: LC50): 7.8 µM
- TGI (NCI/ADR-RES; ovarian cancer): 3.2 µM
- GI50 (NCI-H522; Homo sapiens, NCI-H522): 1.5 µM
- IC50 (NCI-H522; Homo sapiens, NCI-H522): 3 µM
- CC50 (NCI-H522; Homo sapiens, NCI-H522, read-out: LC50): 6.5 µM
- TGI (NCI-H522; NCI-H522, non-small cell lung cancer): 3.2 µM
- GI50 (SK-MEL-2; Homo sapiens, SK-MEL-2): 1.8 µM
- IC50 (SK-MEL-2; Homo sapiens, SK-MEL-2): 3.5 µM
- CC50 (SK-MEL-2; Homo sapiens, SK-MEL-2, read-out: LC50): 6.9 µM
- TGI (SK-MEL-2; SK-MEL-2, melanoma): 3.5 µM
- GI50 (SN12C; Homo sapiens): 1.9 µM
- IC50 (SN12C; Homo sapiens): 3.5 µM
- CC50 (SN12C; Homo sapiens, read-out: LC50): > 100 µM
- TGI (SN12C; renal cancer): 5.4 µM
- GI50 (MDA-MB-435; Homo sapiens, MDA-MB-435): 1.8 µM
- IC50 (MDA-MB-435; Homo sapiens, MDA-MB-435): 3 µM
- CC50 (MDA-MB-435; Homo sapiens, MDA-MB-435, read-out: LC50): 15.1 µM
- TGI (MDA-MB-435; MDA-MB-435, melanoma): 4.6 µM
- GI50 (PC-3; Homo sapiens, PC-3): 3 µM
- IC50 (PC-3; Homo sapiens, PC-3): 4.4 µM
- CC50 (PC-3; Homo sapiens, PC-3, read-out: LC50): > 100 µM
- TGI (PC-3; PC-3, prostate cancer): 20.9 µM
- TGI (HOP-62; HOP-62, non-small cell lung cancer): 3.7 µM
- GI50 (HOP-62; Homo sapiens, HOP-62): 1.7 µM
- IC50 (HOP-62; Homo sapiens, HOP-62): 3.2 µM
- CC50 (HOP-62; Homo sapiens, HOP-62, read-out: LC50): 8.3 µM
- GI50 (SK-MEL-5; Homo sapiens, SK-MEL-5): 1.7 µM
- IC50 (SK-MEL-5; Homo sapiens, SK-MEL-5): 3.2 µM
- CC50 (SK-MEL-5; Homo sapiens, SK-MEL-5, read-out: LC50): 6.3 µM
- TGI (SK-MEL-5; SK-MEL-5, melanoma): 3.3 µM
- GI50 (UO-31; Homo sapiens, UO-31): 1.3 µM
- IC50 (UO-31; Homo sapiens, UO-31): 2.5 µM
- CC50 (UO-31; Homo sapiens, UO-31, read-out: LC50): 8.5 µM
- TGI (UO-31; UO-31, renal cancer): 3.3 µM
- GI50 (UACC-62; Homo sapiens, UACC-62): 1.7 µM
- IC50 (UACC-62; Homo sapiens, UACC-62): 3.1 µM
- CC50 (UACC-62; Homo sapiens, UACC-62, read-out: LC50): 6.9 µM
- TGI (UACC-62; UACC-62, melanoma): 3.5 µM
- GI50 (NCI-H322M; Homo sapiens): 1.9 µM
- IC50 (NCI-H322M; Homo sapiens): 3.7 µM
- CC50 (NCI-H322M; Homo sapiens, read-out: LC50): 40.7 µM
- TGI (NCI-H322M; non-small cell lung cancer): 5.5 µM
- GI50 (NCI-H23; Homo sapiens, NCI-H23): 1.6 µM
- IC50 (NCI-H23; Homo sapiens, NCI-H23): 3.2 µM
- CC50 (NCI-H23; Homo sapiens, NCI-H23, read-out: LC50): 8.9 µM
- TGI (NCI-H23; NCI-H23, non-small cell lung cancer): 3.8 µM
- GI50 (SF-539; Homo sapiens, SF-539): 2 µM
- IC50 (SF-539; Homo sapiens, SF-539): 4.3 µM
- CC50 (SF-539; Homo sapiens, SF-539, read-out: LC50): 20 µM
- TGI (SF-539; SF-539, CNS cancer): 5.5 µM
